MC4R ag barr – human MC4R agonism via beta-arrestin | AID 540308 | U2OS MC4R beta-arrestin complementation, luminescence; percent of melanotan II response, DMSO zero | activation, % at 8.9 µM | P32245 | 360,000 tested, 0.98% active;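 active = activation above a per-plate cutoff, the mean activation of sample wells on that plate plus 3 SD, cut at about 8% in these data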
Target sequence (P32245 whole entry, looked up): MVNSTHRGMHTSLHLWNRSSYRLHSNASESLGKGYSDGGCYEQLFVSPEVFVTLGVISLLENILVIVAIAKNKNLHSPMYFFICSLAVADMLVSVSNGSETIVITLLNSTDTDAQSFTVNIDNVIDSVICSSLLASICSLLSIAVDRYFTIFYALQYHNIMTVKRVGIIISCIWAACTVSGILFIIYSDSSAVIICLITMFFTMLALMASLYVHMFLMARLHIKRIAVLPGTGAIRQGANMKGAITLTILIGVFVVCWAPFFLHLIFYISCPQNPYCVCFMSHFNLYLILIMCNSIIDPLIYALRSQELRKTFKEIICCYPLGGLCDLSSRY
NR2E3 ag-1 – activates human NR2E3 receptor; AID 602229; CHO-S Gal4-NCOR/VP16-NR2E3 two-hybrid, luciferase; 360,000 tested, 0.35% active; inhibition of corepressor binding, % at 3.98 µM; Q9Y5X4;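 active = inhibition above the mean of all tested compounds plus 3 SD, cut at about 70% in these data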;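 note: 0% = DMSO with NR2E3 transfected cells and 100% = cells lacking NR2E3 construct; higher means lower luciferase signal from less NR2E3 corepressor binding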
MC4R antag cAMP – human MC4R antagonism in cAMP assay; P32245; MC4R-expressing cells, MTII-stimulated cAMP, LANCE TR-FRET; inhibition, % at 6.5 µM; 360,000 tested, 0.48% active; AID 540295;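 active = inhibition above its plate's cutoff, the mean of tested wells on that plate plus 3 SD, cut at about 29% in these data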;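 note: 0% = Melanotan II alone and 100% = Melanotan II plus saturating MCL0020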
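System: U2OS cells stably expressing human melanocortin 4 receptor (MC4R). Reagent: Melanotan II challenge after compound preincubation. Doses: 6.5 µM. Times: 30-min compound, 1-h challenge, 1-h detection, room temperature. Measured by: TR-FRET with Eu-cAMP and labeled anti-cAMP, 671 nm. Replicates: singlicate.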
NR2E3 ag-2 – NR2E3 (human) agonism. Q9Y5X4. GST-NR2E3/biotin-RetCOR TR-FRET, 1536-well. inhibition of corepressor binding, % at 4.78 µM. 320,000 tested, 0.12% active. AID 2300;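 active = percent inhibition above the cutoff of mean plus 3 SD of all tested compounds, set per screening campaign, cut at about 20% in these data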;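 note: 0% = DMSO wells and 100% = biotin wells as full block of FRET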
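Test system – NR2E3–RetCOR corepressor complex · Quantity – NR2E3 fusion 1.35 nM · Buffer or medium – Tris pH 7.5 · Incubation – Compound–protein incubation for 5 h at 4 °C · Technique – TR-FRET, Eu(K)-anti-GST donor, streptavidin-D2 acceptor, ex 340, em 617/671 nm · Evaluation – percent inhibition of 671/617 nm emission ratio versus biotin and DMSO controls · Plate – 1536-well format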
PG9 binder – PG9 antibody binding by small molecule | TR-FRET gp120-PG9 antibody binding | inhibition, % at 6.7 µM | 360,000 tested, 0.43% active | AID 624416; in the data active = inhibition above about 8.5%
NR1D1 modulator – modulates human Rev-erb alpha binding to DNA. AID 1259318. 370,000 tested, 0.79% active. Rev-erbα–FITC-DNA binding, fluorescence polarization, 90 min. activity, % at 10 µM;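 active = activity above about 14%, limit read from the data; passing the limit was not always enough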;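 note: 0% = DMSO wells with 35 nM protein and 100% = DMSO wells with 750 nM protein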
NR1D1 mod conf – Rev-erb alpha (human) modulation, hit confirmation. Rev-erb alpha FITC-DNA binding, fluorescence polarization, 90 min. 3,000 tested, 61% active. activation, % at 25 µM. shares compounds with NR1D1 modulator;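 active = activation at or above a set limit, or at least 3 SD above the negative control mean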;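 note: 0% = 35 nM protein with DMSO and 100% = 750 nM protein high control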
RORg DNA counter – affects RORgamma DNA binding in a Rev-erb alpha counter-screen | shares compounds with NR1D1 modulator | AID 1259320 | 910 tested, 8% active | purified RORgamma protein-FITC-DNA binding, fluorescence polarization | IC50, µM;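 active = Compounds whose fitted half-maximal concentration for disrupting protein-DNA binding is below 10 micromolar; the record names Rev-erb in its text, so the target is in doubt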
Numbers without * were called inactive. An excerpt weighted towards active compounds, which were near 2.7% of everything screened.

What do the screens show for `Cc1onc(-c2ccccc2)c1C(=O)N(CC(C)C)c1c(N)n(CC(C)C)c(=O)[nH]c1=O`?
MC4R ag barr: 0; NR2E3 ag-1: -13; MC4R antag cAMP: 8; NR2E3 ag-2: 0; PG9 binder: 0; NR1D1 modulator: -3

How did Cc1cc(C(=O)CCl)c(C)n1CCc1ccc(Cl)cc1 do in these assays?
MC4R ag barr: 8; NR2E3 ag-1: -1; MC4R antag cAMP: 20; NR2E3 ag-2: 2; PG9 binder: -2; NR1D1 modulator: 6

How did COc1cccc(CNC(=O)[C@@H]2CCCN2C(=O)[C@@H]2CCCN2C(=O)c2cccs2)c1 do in these assays?
NR2E3 ag-1: -12; PG9 binder: 1; NR1D1 modulator: 8

What do the screens show for `CN1C(=O)c2cccc3c(N(C)C)ccc(c23)C1=O`?
MC4R ag barr: -1; NR2E3 ag-1: -3; MC4R antag cAMP: -9; NR2E3 ag-2: 0; PG9 binder: -5; NR1D1 modulator: 27*; NR1D1 mod conf: 29*

How did C[C@H]1[C@H](C)CC[C@]2(C(=O)O)CC[C@]3(C)C(=CC[C@@H]4[C@@]5(C)CC[C@H](O)C(C)(C)[C@@H]5CC[C@]43C)[C@H]12 do in these assays?
MC4R ag barr: 0; NR2E3 ag-1: 10; MC4R antag cAMP: 1; NR2E3 ag-2: 5; PG9 binder: -1; NR1D1 modulator: -2

Results for CN(C(=O)CSc1nc2cc(C(=O)O)ccc2c(=O)n1Cc1ccccc1)C1CCS(=O)(=O)C1 (centres undefined) ?
MC4R ag barr: 2; NR2E3 ag-1: -10; MC4R antag cAMP: 9; NR2E3 ag-2: 0; PG9 binder: 0; NR1D1 modulator: -3

What do the screens show for `CCCOc1ccc(F)cc1-c1cc(C(=O)Nc2ccccc2)[nH]n1`?
MC4R ag barr: 3; NR2E3 ag-1: -34; MC4R antag cAMP: 2; PG9 binder: 1; NR1D1 modulator: 21*; NR1D1 mod conf: -7

What do the screens show for `CS(=O)(=O)c1ccc(Cl)c(NC(=O)CSc2nnc(C3CC3)n2C2CC2)c1`?
MC4R ag barr: -1; NR2E3 ag-1: -3; MC4R antag cAMP: 5; NR2E3 ag-2: 4; PG9 binder: 0; NR1D1 modulator: 17*; NR1D1 mod conf: 0

Results for Cc1oc(-c2ccccc2Cl)nc1CSCC(=O)NC1CC1 ?
MC4R ag barr: -2; NR2E3 ag-1: 16; MC4R antag cAMP: -9; NR2E3 ag-2: -2; PG9 binder: 1; NR1D1 modulator: -6

What do the screens show for `Cc1cc(-c2cccc([N+](=O)[O-])c2)nc2ccc3ccccc3c12`?
MC4R ag barr: 1; NR2E3 ag-1: 3; MC4R antag cAMP: 1; NR2E3 ag-2: 5; PG9 binder: -1; NR1D1 modulator: 38*; NR1D1 mod conf: 42*; RORg DNA counter: inactive

Results for COc1ccc(C(=O)N/C(=C\c2ccc(OC)c(OC)c2)C(=O)N2CCCCC2)cc1 ?
MC4R ag barr: -2; NR2E3 ag-1: -7; MC4R antag cAMP: 4; NR2E3 ag-2: 5; PG9 binder: -1; NR1D1 modulator: -1

What do the screens show for `CCOc1ccc2nc(N/C(N)=N/C(=S)Nc3cccc(C)c3)nc(C)c2c1`?
MC4R ag barr: -1; NR2E3 ag-1: -30; MC4R antag cAMP: 2; NR2E3 ag-2: 5; PG9 binder: 0; NR1D1 modulator: 35*; NR1D1 mod conf: 37*; RORg DNA counter: >40

What do the screens show for `CC(=O)Nc1cc2nn(-c3ccccc3)nc2cc1Cl`?
MC4R ag barr: -2; NR2E3 ag-1: -116; MC4R antag cAMP: -5; NR2E3 ag-2: -4; PG9 binder: 0; NR1D1 modulator: 6

What do the screens show for `COc1ccccc1-c1ccc2c(c1)C(C)(Cc1cccc(C#N)c1)C(=O)N2` (centres undefined)?
MC4R ag barr: 0; NR2E3 ag-1: 23; MC4R antag cAMP: 4; PG9 binder: 2; NR1D1 modulator: 46*; NR1D1 mod conf: 43*; RORg DNA counter: >40

What do the screens show for `Cc1ccc(Oc2ncccc2NC(=O)CC(CC(=O)O)c2ccccc2)c2c1CCC2` (centres undefined)?
MC4R ag barr: 1; NR2E3 ag-1: 6; MC4R antag cAMP: 15; NR2E3 ag-2: 0; PG9 binder: -3; NR1D1 modulator: 2

From PubChem
